Measurements from ChEMBL document CHEMBL3297718, “Ultrasound-assisted one-pot four-component synthesis of novel 2-amino-3-cyanopyridine derivatives bearing 5-imidazopyrazole scaffold and their biological broadcast” (Eur J Med Chem, 2014).
Converted amounts (≈) assume the structure as drawn.

Columns and labels:
Streptococcus pneumoniae = experiment: Antimicrobial activity against Streptococcus pneumoniae MTCC 1936 by broth microdilution method; format: functional
Bacillus subtilis = experiment: Antimicrobial activity against Bacillus subtilis MTCC 441 by broth microdilution method; format: functional
How it was run: (§1)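 Broth microdilution following NCCLS. Compounds were diluted in 2% DMSO in water. Fungi were grown in Sabouraud dextrose broth. Inoculum was set to 10⁸ CFU mL⁻¹ by turbidity. A primary serial-dilution screen was followed by a secondary set of lower dilutions for primary actives. Tubes were incubated at 37 °C, with growth noted at 24 and 48 h. MIC was the highest dilution preventing turbidity after spot subculture.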

Clostridium tetani = experiment: Antimicrobial activity against Clostridium tetani MTCC 449 by broth microdilution method; format: functional
Escherichia coli = experiment: Antimicrobial activity against Escherichia coli MTCC 443 by broth microdilution method; format: functional; how it was run: as §1
Salmonella typhi = experiment: Antimicrobial activity against Salmonella typhi MTCC 98 by broth microdilution method; format: functional, Salmonella enterica subsp. enterica serovar Typhi; details: Salmonella enterica
Vibrio cholerae = experiment: Antimicrobial activity against Vibrio cholerae MTCC 3906 by broth microdilution method; format: functional
Candida albicans = experiment: Antimicrobial activity against Candida albicans MTCC 227 by broth microdilution method; format: functional; how it was run: as §1
Aspergillus fumigatus = experiment: Antimicrobial activity against Aspergillus fumigatus MTCC 3008 by broth microdilution method; format: functional; how it was run: as §1
[1] = system: Mycobacterium tuberculosis; experiment: Antitubercular activity against Mycobacterium tuberculosis H37Rv at 250 ug/ml; format: functional
[2] = system: Mycobacterium tuberculosis; experiment: Antitubercular activity against Mycobacterium tuberculosis H37Rv; format: functional
How it was run: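 M. tuberculosis H37Rv was grown on Lowenstein–Jensen medium with compound at a single concentration of 250, and compared against control tubes of medium alone with the organism. Results are given as % inhibition, and the concentration giving complete inhibition of colonies was taken as the active concentration.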

[3] = Antioxidant activity assessed as ferric ion reducing activity using fe3+-TPTZ at 200 mg/ml measured as ascorbic acid per 100 g sample by FRAP assay; format: physicochemical
How it was run: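 FRAP assay, modified Benzie–Strain. Reagent combined TPTZ in 40 mM HCl, aqueous FeCl₃·6H₂O and acetate buffer at pH 3.6. Sample solution was mixed with 3 mL reagent and incubated 25 min at 37 °C. Fe(II)–TPTZ absorbance was read at 593 nm against an ascorbic acid standard. Results are given as ascorbic equivalents, mmol/100 g compound.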

| Structure (SMILES) | MIC (Streptococcus pneumoniae) | MIC (Bacillus subtilis) | MIC (Clostridium tetani) | MIC (Escherichia coli) | MIC (Salmonella typhi) | MIC (Vibrio cholerae) | MIC (Candida albicans) | MIC (Aspergillus fumigatus) | inhibition at 250 µg/mL [1] | MIC [2] | Activity [3] |
| --- | --- | --- | --- | --- | --- | --- | --- | --- | --- | --- | --- |
| COc1ccc(-c2cc(-c3c(C)nn(-c4ccccc4)c3-n3ccnc3)c(C#N)c(N)n2)cc1 | 125 µg/mL (≈ 279 µM) | 100 µg/mL (≈ 223 µM) | 200 µg/mL (≈ 447 µM) | 125 µg/mL (≈ 279 µM) | 200 µg/mL (≈ 447 µM) | 200 µg/mL (≈ 447 µM) | > 1000 µg/mL | 1000 µg/mL (≈ 2230 µM) | 94% | 62.5 µg/mL (≈ 140 µM) | 400.22 mmol |
| COc1ccc(-c2cc(-c3c(C)nn(-c4ccccc4)c3-n3cnc(C)c3)c(C#N)c(N)n2)cc1 | 100 µg/mL (≈ 217 µM) | 250 µg/mL (≈ 542 µM) | 250 µg/mL (≈ 542 µM) | 125 µg/mL (≈ 271 µM) | 250 µg/mL (≈ 542 µM) | 62.5 µg/mL (≈ 135 µM) | 500 µg/mL (≈ 1080 µM) | 1000 µg/mL (≈ 2170 µM) | 56% |  | 178.82 mmol |
| Cc1nn(-c2ccccc2)c(-n2ccnc2)c1-c1cc(-c2ccco2)nc(N)c1C#N | 100 µg/mL (≈ 245 µM) | 100 µg/mL (≈ 245 µM) | 150 µg/mL (≈ 368 µM) | 250 µg/mL (≈ 614 µM) | 100 µg/mL (≈ 245 µM) | 100 µg/mL (≈ 245 µM) | 500 µg/mL (≈ 1230 µM) | > 1000 µg/mL | 96% | 25 µg/mL (≈ 61.4 µM) | 456.32 mmol |
| Cc1cn(-c2c(-c3cc(-c4ccco4)nc(N)c3C#N)c(C)nn2-c2ccccc2)cn1 | 250 µg/mL (≈ 593 µM) | 500 µg/mL (≈ 1190 µM) | 500 µg/mL (≈ 1190 µM) | 250 µg/mL (≈ 593 µM) | 200 µg/mL (≈ 475 µM) | 200 µg/mL (≈ 475 µM) | > 1000 µg/mL | > 1000 µg/mL | 92% | 100 µg/mL (≈ 237 µM) | 397.24 mmol |
| Cc1nn(-c2ccccc2)c(-n2ccnc2)c1-c1cc(-c2cccs2)nc(N)c1C#N | 100 µg/mL (≈ 236 µM) | 200 µg/mL (≈ 472 µM) | 200 µg/mL (≈ 472 µM) | 500 µg/mL (≈ 1180 µM) | 500 µg/mL (≈ 1180 µM) | 62.5 µg/mL (≈ 148 µM) | > 1000 µg/mL | 500 µg/mL (≈ 1180 µM) | 41% |  | 205.48 mmol |
| Cc1cn(-c2c(-c3cc(-c4cccs4)nc(N)c3C#N)c(C)nn2-c2ccccc2)cn1 | 100 µg/mL (≈ 229 µM) | 500 µg/mL (≈ 1140 µM) | 500 µg/mL (≈ 1140 µM) | 250 µg/mL (≈ 571 µM) | 250 µg/mL (≈ 571 µM) | 100 µg/mL (≈ 229 µM) | > 1000 µg/mL | > 1000 µg/mL | 23% |  | 422.3 mmol |
| Cc1nn(-c2ccccc2)c(-n2ccnc2)c1-c1cc(-c2cc3ccccc3oc2=O)nc(N)c1C#N | 100 µg/mL (≈ 206 µM) | 500 µg/mL (≈ 1030 µM) |  | 200 µg/mL (≈ 412 µM) |  |  | 500 µg/mL (≈ 1030 µM) | 1000 µg/mL (≈ 2060 µM) |  |  | 401.22 mmol |
| Cc1cn(-c2c(-c3cc(-c4cc5ccccc5oc4=O)nc(N)c3C#N)c(C)nn2-c2ccccc2)cn1 | 100 µg/mL (≈ 200 µM) | 200 µg/mL (≈ 400 µM) |  | 250 µg/mL (≈ 500 µM) |  |  | 250 µg/mL (≈ 500 µM) | 500 µg/mL (≈ 1000 µM) |  |  | 433.44 mmol |
| Cc1cn(-c2c(-c3cc(-c4ccc5c(c4)OC(C)(C)O5)nc(N)c3C#N)c(C)nn2-c2ccccc2)cn1 | 500 µg/mL (≈ 993 µM) | 250 µg/mL (≈ 496 µM) | 500 µg/mL (≈ 993 µM) | 125 µg/mL (≈ 248 µM) | 62.5 µg/mL (≈ 124 µM) | 500 µg/mL (≈ 993 µM) | 1000 µg/mL (≈ 1990 µM) | 1000 µg/mL (≈ 1990 µM) | 78% |  | 384.91 mmol |
| CC1(C)S[C@@H]2[C@H](NC(=O)[C@H](N)c3ccccc3)C(=O)N2[C@H]1C(=O)O [AMPICILLIN] | 100 µg/mL (≈ 286 µM) | 250 µg/mL (≈ 715 µM) | 250 µg/mL (≈ 715 µM) | 100 µg/mL (≈ 286 µM) | 100 µg/mL (≈ 286 µM) | 100 µg/mL (≈ 286 µM) |  |  |  |  |  |
| COC1=CC(=O)C[C@@H](C)[C@]12Oc1c(Cl)c(OC)cc(OC)c1C2=O [GRISEOFULVIN] |  |  |  |  |  |  | 500 µg/mL (≈ 1420 µM) | 100 µg/mL (≈ 283 µM) |  |  |  |
| NNC(=O)c1ccncc1 [ISONIAZID] |  |  |  |  |  |  |  |  |  | 0.2 µg/mL (≈ 1.46 µM) |  |
| CO[C@H]1/C=C/O[C@@]2(C)Oc3c(C)c(O)c4c(O)c(c(/C=N/N5CCN(C)CC5)c(O)c4c3C2=O)NC(=O)/C(C)=C\C=C\[C@H](C)[C@H](O)[C@@H](C)[C@@H](O)[C@@H](C)[C@H](OC(C)=O)[C@@H]1C [RIFAMPIN] |  |  |  |  |  |  |  |  | 98% | 0.15 µg/mL (≈ 0.182 µM) |  |
